Experiments:
Jurkat = assay: Growth inhibition of human Jurkat cells incubated for 72 hrs by MTT assay; format: functional
Outline: (§1)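 Leukemia lines were grown in RPMI-1640; the CEM^Vbl-100 medium also contained 100 ng/mL vinblastine. Cells were seeded at 8 × 10³ per well and left 18 h at 37 °C, 5% CO2. Medium was then replaced with fresh medium holding graded compound concentrations (DMSO stocks), in triplicate, for 72 h. Viability was read by MTT, and GI50 = concentration inhibiting proliferation 50%.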

HL-60 = assay: Growth inhibition of human HL60 cells incubated for 72 hrs by MTT assay; format: functional; settings: HL-60, 72 h; outline: as §1
RS4-11 = assay: Growth inhibition of human RS4:11 cells incubated for 72 hrs by MTT assay; format: functional; settings: RS4-11, 72 h; outline: as §1
MCF7 = assay: Growth inhibition of human MCF7 cells incubated for 72 hrs by MTT assay; format: functional; settings: MCF7, 72 h
HeLa = assay: Growth inhibition of human HeLa cells incubated for 72 hrs by MTT assay; format: functional
HT-29 = assay: Growth inhibition of human HT-29 cells incubated for 72 hrs by MTT assay; format: functional; settings: HT-29, 72 h
[1] = Growth inhibition of human PBL cells incubated for 72 hrs by MTT assay; format: cell-based; settings: PBL cells (peripheral blood lymphocytes)
Outline: (§2)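 PBL from healthy donors were isolated on a Lymphoprep gradient, held overnight in RPMI-1640 with 10% FBS, and the non-adherent cells resuspended at 5 × 10^5 cells/mL. Proliferating cultures got 2.5 µg/mL PHA; resting cultures got none. Compound was added at several concentrations for 72 h and viability read by MTT. GI50 reported as mean ± SEM of three experiments.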

[2] = Growth inhibition of PHA-stimulated human PBL cells incubated for 72 hrs by MTT assay; format: cell-based; settings: PHA-stimulated PBL cells (peripheral blood lymphocytes); outline: as §2
CCRF-CEM = assay: Growth inhibition of human CEM cells incubated for 72 hrs by MTT assay; format: functional; outline: as §1
[3] = Growth inhibition of multidrug-resistant human CEM/VBL100 cells incubated for 72 hrs by MTT assay; format: functional; settings: CEM/VBL100, 72 h; outline: as §1
Tubulin = Tubulin (Bos taurus, UniProt Q6B856+Q862L2+Q862F3); assay: Inhibition of bovine brain tubulin polymerization preincubated for 15 mins followed by GTP addition and measured for 20 mins by turbidimetry-based spectrophotometric method
Outline: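 Bovine brain tubulin (10 µM) was preincubated with varying compound concentrations in 0.8 M monosodium glutamate, pH 6.6, for 15 min at 30 °C, then cooled to 0 °C. GTP was added to 0.4 mM final and the mix warmed to 30 °C. Turbidity was followed at 350 nm. IC50 = concentration inhibiting extent of assembly 50% after 20 min.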

Tubulin (Bos taurus) = Tubulin (Bos taurus) (UniProt Q6B856+Q862L2+Q862F3); assay: Inhibition of [3H]colchicine binding to bovine brain tubulin at 5 uM relative to control
Outline: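 Bovine brain tubulin at 1 µM was incubated with 5 µM [3H]colchicine and the test compound at 5 µM. Inhibition of colchicine binding was measured relative to a control.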

[4] = Time-dependent metabolic stability in human liver microsomes at 10 uM incubated for 30 mins in presence of NADPH by HPLC analysis; format: ADME, Microsome; settings: 0.5 h
Outline: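 Pooled mixed-gender HLMs (0.5 mg/mL) plus 1 mM NADPH in 0.1 M KH₂PO₄ pH 7.4, compound 10 μM final, 37 °C. Reaction started with microsomes after 3-min equilibration. Stopped with ice-cold acetonitrile at 0, 2, 5, 15, 30 min, then HPLC-fluorescence of supernatant. Percent remaining vs 0 min (mean ± SD, n = 3). Half-life = 0.693/k from linear regression of Ln % remaining vs time.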

[5] = Metabolic stability in human liver microsomes assessed as half life at 10 uM incubated for 30 mins in presence of NADPH by HPLC analysis; format: ADME, Microsome
Outline: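 Compound (10 µM) was incubated at 37 °C with 0.5 mg/mL pooled HLMs and 1 mM NADPH in 0.1 M KH2PO4 pH 7.4, sampled at 0, 2, 5, 15 and 30 min. Controls without NADPH, or buffer only, ran 0 and 30 min. Parent was quantified by HPLC-fluorescence as % of the 0 min level, n = 3. t1/2 = 0.693/k, with k from regression of ln % remaining versus time.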

[6] = Metabolic stability in human liver microsomes at 10 uM incubated for 15 mins in presence of NADPH and non-selective CYP inhibitor quercetin by HPLC analysis; format: ADME, Microsome; settings: 0.25 h
Outline: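 Compound (10 µM) was incubated 0 and 15 min at 37 °C with pooled HLMs and 1 mM NADPH in 0.1 M KH2PO4 pH 7.4, with or without 100 µM quercetin. Parent remaining was measured by HPLC-fluorescence relative to 0 min; mean ± SD, n = 3.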

[7] = Selectivity ratio of GI50 for human PBL cells to GI50 for human Jurkat cells incubated for 72 hrs by MTT assay
Outline: (§3)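 Leukemia cells (CEM, DND-41, Jurkat) were grown in RPMI-1640 at 8×10³ cells/well and left 18 h. Donor PBL were gradient-separated, held overnight in RPMI-1640/10% FBS, and non-adherent cells set at 5×10^5 cells/mL without PHA (resting). Both were exposed 72 h to graded concentrations, read by MTT. The ratio is PBL GI50 over leukemia GI50.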

[8] = Stability in phosphate buffer at pH 7.4 at 10 uM incubated for 30 mins by HPLC analysis; format: physicochemical; settings: pH 7.4, 0.5 h
Outline: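 No microsomes or NADPH: compound (10 μM final) held in 0.1 M KH₂PO₄ pH 7.4 at 37 °C. Samples taken at 0 and 30 min, quenched with ice-cold acetonitrile, centrifuged, analysed by HPLC with fluorescence detection. Percent parent remaining relative to 0 min; mean ± SD, n = 3.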

[9] = Selectivity ratio of GI50 for human PBL cells to GI50 for human DND41 cells incubated for 72 hrs by MTT assay; outline: as §3
[10] = Selectivity ratio of GI50 for human PBL cells to GI50 for human CEM cells incubated for 72 hrs by MTT assay; format: functional; outline: as §3
[11] = Selectivity ratio of GI50 for PHA-stimulated human PBL cells to GI50 for human Jurkat cells incubated for 72 hrs by MTT assay
Outline: (§4)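 Leukemia cells (CEM, DND-41, Jurkat) were grown in RPMI-1640 at 8×10³ cells/well and left 18 h. Donor PBL were gradient-separated, held overnight, and non-adherent cells set at 5×10^5 cells/mL with 2.5 µg/mL PHA. Both were exposed 72 h at 37 °C to graded compound concentrations, read by MTT. The ratio is PBL GI50 over leukemia GI50.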

[12] = Selectivity ratio of GI50 for PHA-stimulated human PBL cells to GI50 for human CEM cells incubated for 72 hrs by MTT assay; outline: as §4

Structure (SMILES)	GI50 (Jurkat) [nM]	GI50 (HL-60) [nM]	GI50 (RS4-11) [nM]	GI50 (MCF7) [nM]	GI50 (HeLa) [nM]	GI50 (HT-29) [nM]	GI50 at 72 h [1] [nM]	GI50 at 72 h [2] [nM]	GI50 (CCRF-CEM) [nM]	GI50 [3] [nM]	IC50 (Tubulin) [nM]	inhibition (Tubulin (Bos taurus)) [%]	Stability [4]	half-life at 10 µM [5] [min]	Stability [6]	RatioGI50 [7]	Stability [8]	RatioGI50 [9]	RatioGI50 [10]	RatioGI50 [11]	further results
CCn1ccc2c3c(=O)cc(-c4ccccc4F)[nH]c3ccc21	0.19	0.17	0.09	247	1.2	1.1	28000	15200	3.1	1.1	960	77	Unstable	11.4	Stable	10000 - 30000	Stable	10000 - 30000	10000 - 30000	10000 - 30000	RatioGI50 [12]: 10000 - 30000
CCn1ccc2c3c(=O)cc(-c4ccccc4)[nH]c3ccc21	0.5	0.5	2	40	11	32	> 100000	7600	14	4	570	73	Unstable	17.3	Stable	10000 - 30000	Stable	10000 - 30000	10000 - 30000	10000 - 30000	RatioGI50 [12]: 10000 - 30000
